Screening data: PubChem, The Scripps Research Institute Molecular Screening Center
Rows were chosen to be rich in hits. Some 1.4% of all compounds tested hit in one or more screens of this group.
GSTO1 counter – inhibitors of recombinant GSTO1, primary screen, counter-screen for RBBP9 inhibitor project, biochemical, fluorescence polarization | activity-based probe fluorescence polarization | Glutathione S-transferase omega-1 (Homo sapiens), P78417 | inhibition, % at 5.96 µM | hit rate 1.1% among 300,000;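 active = inhibition above the campaign mean inhibition plus 3 SD, cut at about 35% in these data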;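 note: 0% = GSTO1-1 with DMSO and 100% = wells lacking GSTO1-1 enzyme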
PAD4 FP inh – human PAD4 inhibitors, primary screen, biochemical, fluorescence polarization, 1536-well format | inhibition, % at 6.36 µM | recombinant PAD4, RCA probe fluorescence polarization | AID 485272, 2010 | Protein-arginine deiminase type-4 (Homo sapiens), Q9UM07 | hit rate 0.41% among 330,000;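 active = percent inhibition above a cutoff equal to the mean of all tested compounds plus 3 SD, cut at about 15% in these data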;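 note: 0% = PAD4 with RCA probe and DMSO and 100% = probe without PAD4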
Target sequence (Q9UM07 whole entry, looked up): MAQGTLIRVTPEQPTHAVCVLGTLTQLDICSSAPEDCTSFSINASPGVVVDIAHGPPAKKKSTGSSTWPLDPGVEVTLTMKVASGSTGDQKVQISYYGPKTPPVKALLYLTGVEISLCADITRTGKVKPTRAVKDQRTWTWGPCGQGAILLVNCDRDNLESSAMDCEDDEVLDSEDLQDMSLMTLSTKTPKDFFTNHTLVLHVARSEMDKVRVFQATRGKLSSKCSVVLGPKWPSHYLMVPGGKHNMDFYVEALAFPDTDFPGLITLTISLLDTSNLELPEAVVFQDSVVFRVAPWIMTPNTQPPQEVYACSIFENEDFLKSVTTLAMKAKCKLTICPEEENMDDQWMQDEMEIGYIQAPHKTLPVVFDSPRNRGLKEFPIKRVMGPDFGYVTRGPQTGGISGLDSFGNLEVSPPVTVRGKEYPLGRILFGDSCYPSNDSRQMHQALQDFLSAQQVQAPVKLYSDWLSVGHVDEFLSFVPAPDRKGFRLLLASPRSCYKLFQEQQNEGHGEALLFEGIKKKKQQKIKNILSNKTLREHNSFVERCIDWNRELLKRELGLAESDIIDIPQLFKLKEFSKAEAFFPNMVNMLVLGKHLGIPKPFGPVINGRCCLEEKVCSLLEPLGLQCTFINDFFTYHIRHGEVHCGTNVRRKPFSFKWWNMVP
Fh CTSL1 inh – Fasciola hepatica cathepsin L1 inhibitors, primary screen, counter-screen for PFM18AAP inhibitor project, biochemical, QFRET, fluorogenic peptide substrate | hit rate 0.49% among 300,000 | inhibition, % at 5.96 µM | recombinant F. hepatica cathepsin L1, Z-Leu-Arg-MCA fluorescence;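 active = inhibition above the mean of all tested compounds plus 3 SD, set per screening campaign, cut at about 17% in these data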;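 note: 0% = plate median of test compound wells and 100% = 1 µM Z-Phe-Ala-diazomethylketone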
TDP2 inh – human TDP2 enzyme inhibitors, primary screen, biochemical, epi absorbance, recombinant enzyme; hit rate 0.34% among 370,000; inhibition, % at 12.8 µM; T5PNP hydrolysis, p-nitrophenol absorbance 415 nm;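 active = inhibition above the mean of all tested compounds plus 3 SD, set per campaign, cut at about 25% in these data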;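 note: 0% = DMSO with enzyme and 100% = buffer with substrate but no TDP2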
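System: recombinant human TDP2 / Amount: 120 nM TDP2 per well / Also added: 5 mM T5PNP chromogenic substrate / Doses: 12.8 µM single point, 1% DMSO / Incubation: 2 h at 37 °C / Detection: p-Nitrophenol epi absorbance / Evaluation: % inhibition relative to enzyme-containing and enzyme-free wells / Repeats: singlicate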
* marks the source's active call; other numbers are inactive results.

Screening O=c1[nH]ncc(NCCc2ccccc2)c1Cl returned GSTO1 counter 0, PAD4 FP inh -2, Fh CTSL1 inh 2 and TDP2 inh 11.
For OCCOCCn1c(C(CO)Nc2nc(-c3ccccc3Br)cs2)nc2ccccc21 (stereo unspecified) the results were GSTO1 counter 3, PAD4 FP inh 0, Fh CTSL1 inh 21* and TDP2 inh 2.
`O=S(=O)(c1cnc(Cl)c(Br)c1)N1CCc2ccccc21` gave GSTO1 counter 45*, PAD4 FP inh 1, Fh CTSL1 inh 3 and TDP2 inh 6.
Screening Cc1ccc(N2CC(C(=O)Nc3ccc(S(=O)(=O)N4CCCC4)cc3)CC2=O)cc1 (stereo unspecified) returned GSTO1 counter -7, PAD4 FP inh -4, Fh CTSL1 inh -1 and TDP2 inh -7.
For CCOc1ccc(S(=O)(=O)N2CCC(C(=O)Nc3ccccc3N3CCCC3)CC2)cc1 the results were TDP2 inh -15.
Screening COc1ccc(CSc2nnc(SCC(=O)Nc3ccccc3-c3ccccc3)s2)cc1 returned TDP2 inh -4.
CC1=NN(c2ccccc2C(=O)O)C(=O)C1N=Nc1ccccc1 (stereo unspecified) was read as GSTO1 counter 36*, PAD4 FP inh -5, Fh CTSL1 inh 6 and TDP2 inh -16.
CSCC[C@H](NC(=O)OC(C)(C)C)c1nnc(SCC(=O)Nc2ccc(C)cc2C)o1 was read as GSTO1 counter -2, PAD4 FP inh 2, Fh CTSL1 inh 68* and TDP2 inh -9.
Cc1nc(N2CCN(c3ccccn3)CC2)c2c(C)c(C(=O)Nc3c(C)cc(Br)cc3C)sc2n1 was read as GSTO1 counter 2, PAD4 FP inh 0, Fh CTSL1 inh 19* and TDP2 inh 14.
CC[C@H]1OC(=O)[C@H](C)[C@@H](O[C@H]2C[C@@](C)(OC)[C@@H](O)[C@H](C)O2)C(C)[C@@H](O[C@@H]2O[C@H](C)C[C@H](N(C)C)[C@H]2O)[C@](C)(O)C[C@@H](C)CN(C)[C@H](C)[C@@H](O)[C@]1(C)O (stereo partly specified) was read as TDP2 inh -1.
Screening Cc1[nH]c2ccccc2c1/C=N/NC(N)=S returned GSTO1 counter -6, PAD4 FP inh 2, Fh CTSL1 inh 92* and TDP2 inh 1.
`Cc1cccc(NS(=O)(=O)c2cc3c(cc2C)N(C)CCO3)c1` gave GSTO1 counter 7, PAD4 FP inh 4, Fh CTSL1 inh 65* and TDP2 inh 5.
For c1ccc(Nc2cccc3c(Nc4ccccc4)cccc23)cc1 the results were GSTO1 counter -5, PAD4 FP inh -2, Fh CTSL1 inh -2 and TDP2 inh 4.
Screening Cc1csc(NC(=O)C2CCCN(S(=O)(=O)c3ccc(Br)s3)C2)n1 (stereo unspecified) returned GSTO1 counter 46*, PAD4 FP inh -3, Fh CTSL1 inh 0 and TDP2 inh 0.
For Cc1cc(C)nc(Nc2cccc(C(F)(F)F)c2)n1 the results were GSTO1 counter 36*, PAD4 FP inh -1, Fh CTSL1 inh -2 and TDP2 inh -10.
`Fc1ccc(Nc2nnc(C(F)(F)F)s2)cc1Cl` gave GSTO1 counter -2, PAD4 FP inh -1, Fh CTSL1 inh -4 and TDP2 inh 0.
For COC(=O)[C@H](Cc1ccccc1)N(Cc1cn(Cc2ccccc2)nn1)S(=O)(=O)c1ccccc1Br the results were TDP2 inh 0.
O=C(NC1CCCC1)C(c1ccc(N2CCOCC2)cc1)N(Cc1ccco1)C(=O)c1ccco1 (stereo unspecified) was read as GSTO1 counter -7, PAD4 FP inh -6, Fh CTSL1 inh -6 and TDP2 inh -9.
N#CCCN(C(=O)CCl)c1cccc(Cl)c1 was read as GSTO1 counter 87*, PAD4 FP inh 3, Fh CTSL1 inh 2 and TDP2 inh 0.
